What all share (assay type): functional
Assay [1] has as its system JeKo-1. Put plainly: Cytotoxicity against human JeKo1 cells assessed as cell viability at 10 uM after 24 hrs by MTT assay relative to control. The following applies: JeKo-1, 24 h, read-out: Activity. The procedure, abridged:
(§1)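 Suspension lines grown in α-MEM plus 10% FBS and penicillin-streptomycin, 37 °C, 5% CO2. Seeded at 30,000 cells/well in phenol-red-free α-MEM and rested 15 h. Exposed to 10 µM, or 2 µM in the lower-dose repeat, at 1% DMSO final for 24 h. 5 mg/ml MTT added directly for 3 h at 37 °C. Plates spun, formazan dissolved in DMSO, OD read at 550 nm. Viability relative to vehicle.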

In the next assay the test system is SK-MEL-2. Put plainly: Cytotoxicity against human SK-MEL-2 cells assessed as cell viability at 10 uM after 24 hrs by MTT assay relative to control. Particulars: SK-MEL-2, 24 h, read-out: Activity. The procedure, abridged:
(§2)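 Adherent lines in DMEM plus 10% FBS and penicillin-streptomycin, 37 °C, 5% CO2, lifted with Accutase. Seeded at 500–10,000 cells/well and rested 15 h. Compounds from 10 mM DMSO stocks dosed at 10 µM final, 1% DMSO final, n = 5, for 24 h. Medium then swapped for 1 mg/ml MTT in phenol-red-free medium for 3 h at 37 °C. Formazan dissolved in DMSO, OD read at 550 nm. Viability normalised to 1% DMSO vehicle control.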

The next assay has as its system SK-N-MC. The assay is described as follows: Cytotoxicity against human SK-N-MC cells assessed as cell viability at 10 uM after 24 hrs by MTT assay relative to control. The following applies: read-out: Activity. The procedure, abridged:
as §2

Another assay deals with A549. Put plainly: Cytotoxicity against human A549 cells assessed as cell viability at 10 uM after 24 hrs by MTT assay relative to control. Particulars: A549, 24 h, read-out: Activity. The procedure, abridged: as §2
The next assay deals with HeLa. Put plainly: Cytotoxicity against human HeLa cells assessed as cell viability at 10 uM after 24 hrs by MTT assay relative to control. Particulars: read-out: Activity. The procedure, abridged: as §2
Assay [2] relates to Jurkat. The assay is described as follows: Cytotoxicity against human Jurkat cells assessed as cell viability at 2 uM after 24 hrs by MTT assay relative to control. Particulars: read-out: Activity. The procedure, abridged: as §1
Assay [3] deals with JeKo-1. Put plainly: Cytotoxicity against human JeKo1 cells assessed as cell viability at 2 uM after 24 hrs by MTT assay relative to control. Particulars: JeKo-1, 24 h, read-out: Activity. The procedure, abridged: as §1
Assay [4] relates to HCT-116. The assay is described as follows: Cytotoxicity against human HCT116 cells assessed as cell viability at 10 uM after 24 hrs by MTT assay relative to control. The following applies: HCT-116, 24 h, read-out: Activity. The procedure, abridged: as §2
Assay [5] relates to Jurkat. Put plainly: Cytotoxicity against human Jurkat cells assessed as cell viability at 10 uM after 24 hrs by MTT assay relative to control. Particulars: read-out: Activity. The procedure, abridged: as §1
The subject of another assay is SJSA-1. The assay is described as follows: Cytotoxicity against human SJSA1 cells assessed as cell viability at 10 uM after 24 hrs by MTT assay relative to control. Particulars: SJSA-1, 24 h, read-out: Activity. The procedure, abridged: as §2
The next assay deals with PC-3. Put plainly: Cytotoxicity against human PC3 cells assessed as cell viability at 10 uM after 24 hrs by MTT assay relative to control. Particulars: PC-3, 24 h, read-out: Activity. The procedure, abridged:
as §2

The next assay deals with MDA-MB-231. Put plainly: Cytotoxicity against human MDA-MB-231 cells assessed as cell viability at 10 uM after 24 hrs by MTT assay relative to control. Particulars: MDA-MB-231, 24 h, read-out: Activity. The procedure, abridged: as §2
In assay [6] the test system is HCT-116. The assay is described as follows: Cytotoxicity against human HCT116 cells assessed as cell viability after 24 hrs by MTT assay. Particulars: HCT-116, 24 h, read-out: LC50 (the source's name). The procedure, abridged:
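Adherent cells grown in DMEM with 10% FBS and penicillin-streptomycin, dissociated with Accutase, seeded at 500–10,000 cells/well and held 15 h before treatment. Compounds diluted from 10 mM DMSO stocks, final 1% DMSO, for 24 h at 37 °C, 5% CO2. Medium replaced with 1 mg/ml MTT for 3 h, formazan dissolved in DMSO, OD 550 nm. LC50 from dose-response curves normalized to 1% DMSO vehicle.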

Take `C=C1C(=O)O[C@@H]2[C@H]3O[C@]3(C)CC/C=C(/C)[C@@H](OC(=O)Nc3ccc(F)cc3F)C[C@@H]12`: the viability at 10 µM in the assay with JeKo-1 [1] is -2.6%; with SK-MEL-2, 85.8%; in the assay with SK-N-MC it was 91.3%; in the assay on A549 it was 68.9%; in the assay on HeLa, 76.3%; in the assay on HCT-116 [4] it was 17.6%. Further, the viability at 10 µM in the assay on Jurkat [5] amounted to 0%; with SJSA-1 it was 100%; with PC-3, 82.8%; with MDA-MB-231, 96.4%. The results for the viability at 2 µM in the assay on Jurkat [2] and with JeKo-1 [3] were 85.8% and 80.4%, respectively. Also, the CC50 in the assay with HCT-116 [6] is 11.8 µM.
Turning to `C=C1C(=O)O[C@@H]2[C@H]3O[C@]3(C)CC/C=C(/COC(=O)c3coc(-c4ccc(Br)cc4)c3)CC[C@@H]12`, the viability at 10 µM in the assay on JeKo-1 [1] is 7.4%; with SK-MEL-2 it was 78.8%; in the assay with SK-N-MC, 66.1%; with A549, 74.8%; with HeLa it was 57.6%; in the assay with HCT-116 [4], 11.8%. Moreover, the viability at 10 µM in the assay on Jurkat [5] is 0%; in the assay on SJSA-1, 47.7%; in the assay with PC-3 it was 65.9%; with MDA-MB-231, 91%. Further, the viability at 2 µM came to 89% in the assay with Jurkat [2] and 100% in the assay with JeKo-1 [3]. Also, the CC50 with HCT-116 [6] is 11.8 µM.
In the case of `C=C1C(=O)O[C@@H]2[C@H]3O[C@]3(C)CC/C=C(/C)[C@@H](OC(=O)c3cc(-c4ccc(Cl)cc4)on3)C[C@@H]12`, the viability at 10 µM in the assay on JeKo-1 [1] was -2.7%; with SK-MEL-2, 85.8%; with SK-N-MC, 70.7%; in the assay with A549, 98.4%; with HeLa, 63.5%; in the assay on HCT-116 [4], 14.2%. Besides, the viability at 10 µM in the assay with Jurkat [5] was found to be 0%; with SJSA-1, 92.7%; in the assay with PC-3 it was 71.7%; with MDA-MB-231, 84.7%. Moreover, the viability at 2 µM with Jurkat [2] was 95.7%; in the assay with JeKo-1 [3], 96.9%. In addition, the CC50 in the assay with HCT-116 [6] stood at 8.3 µM.
With `C=C1C(=O)O[C@@H]2[C@H]3O[C@]3(C)CC/C=C(/C)[C@@H](OC(=O)c3cccs3)C[C@@H]12`, the viability at 10 µM in the assay with JeKo-1 [1] was found to be 12.9%; with SK-MEL-2, 94.7%; in the assay on SK-N-MC it was 98.2%; in the assay with A549 it was 102%; in the assay with HeLa, 87.5%; in the assay on HCT-116 [4], 29.4%. Moreover, the viability at 10 µM in the assay on Jurkat [5] amounted to 15.4%; in the assay on SJSA-1, 98.3%; in the assay with PC-3, 93%; in the assay with MDA-MB-231, 97.6%. Also, the viability at 2 µM with Jurkat [2] was found to be 94%; with JeKo-1 [3], 98.1%.
For `C=C1C(=O)O[C@@H]2[C@H]3O[C@]3(C)CC/C=C(/COc3coc(-c4ccc(Br)cc4)c3)CC[C@@H]12`, the viability at 10 µM with JeKo-1 [1] was -2%; in the assay with SK-MEL-2 it was 103%; in the assay on SK-N-MC, 90.9%; with A549 it was 95.2%; in the assay on HeLa, 59.2%; in the assay with HCT-116 [4] it was 26.4%. Also, the viability at 10 µM in the assay with Jurkat [5] is 0%; in the assay with SJSA-1, 93.7%; with PC-3, 97.1%; in the assay on MDA-MB-231, 87.1%. Also, the viability at 2 µM with Jurkat [2] is 87.6%; with JeKo-1 [3] it was 98.8%.
`C=C1C(=O)O[C@@H]2[C@H]3O[C@]3(C)CC/C=C(/COC(=O)c3ccc(C(F)(F)F)cc3)CC[C@@H]12`: the viability at 10 µM in the assay on JeKo-1 [1] was -1.6%; in the assay with SK-MEL-2 it was 85.4%; with SK-N-MC, 67.8%; with A549, 94.1%; with HeLa, 63.9%; in the assay on HCT-116 [4], 27.3%. Further, the viability at 10 µM in the assay with Jurkat [5] came to 0%; in the assay with SJSA-1, 73.6%; in the assay on PC-3 it was 69.3%; in the assay with MDA-MB-231 it was 75.5%. Further, the viability at 2 µM with Jurkat [2] was determined as 92.4%; with JeKo-1 [3], 95.9%.
`C=C1C(=O)O[C@@H]2[C@H]3O[C@]3(C)CC/C=C(/COC(=O)c3ccc4ccccc4c3)CC[C@@H]12`: the viability at 10 µM in the assay on JeKo-1 [1] came to 63.2%; with SK-MEL-2, 73.6%; in the assay on SK-N-MC, 104%; with A549, 84.5%; with HeLa, 75%; with HCT-116 [4], 100%. The viability at 10 µM in the assay with Jurkat [5] was 75.7%; in the assay with SJSA-1, 98.3%; in the assay on PC-3 it was 81.9%; in the assay on MDA-MB-231, 100%. Besides, the viability at 2 µM was found to be 97.9% in the assay on Jurkat [2] and 89.2% in the assay on JeKo-1 [3].
In the case of `C=C1C(=O)O[C@@H]2[C@H]3O[C@]3(C)CC/C=C(/C)[C@@H](OC(C(=O)OCC)c3ccc(C(F)(F)F)cc3)C[C@@H]12` (stereo not given in full), the viability at 10 µM was -1.4% in the assay on JeKo-1 [1]; 71.2% in the assay on SK-MEL-2; 69.8% with SK-N-MC; 70.4% in the assay with A549; 67.1% in the assay on HeLa; 20% in the assay with HCT-116 [4]. Further, the viability at 10 µM was determined as 0% in the assay with Jurkat [5], 100% in the assay with SJSA-1, 60.4% in the assay with PC-3 and 77.6% in the assay on MDA-MB-231. The viability at 2 µM was determined as 80.6% in the assay with Jurkat [2] and 76.3% with JeKo-1 [3].
Take `C=C1C(=O)O[C@@H]2[C@H]3O[C@]3(C)CC/C=C(/C)[C@@H](OC(=O)Nc3ccc([N+](=O)[O-])cc3)C[C@@H]12`: the viability at 10 µM was found to be 0% in the assay with JeKo-1 [1]; 75.2% in the assay with SK-MEL-2; 92.4% with SK-N-MC; 83.3% in the assay on A549; 78% in the assay with HeLa; 38% in the assay on HCT-116 [4]. For the same compound, the viability at 10 µM was 0.2% in the assay with Jurkat [5], 100% in the assay on SJSA-1, 94.1% in the assay on PC-3 and 98.6% in the assay with MDA-MB-231. Also, the viability at 2 µM in the assay on Jurkat [2] is 78.9%; in the assay on JeKo-1 [3], 84.1%.
Regarding `C=C1C(=O)O[C@@H]2[C@H]3O[C@]3(C)CC/C=C(/COCc3ccccc3)CC[C@@H]12`, the viability at 10 µM was determined as 5% with JeKo-1 [1]; 84.2% with SK-MEL-2; 75.3% in the assay on SK-N-MC; 99.3% in the assay on A549; 74.8% with HeLa; 96.3% in the assay with HCT-116 [4]. Also, the viability at 10 µM is 6% with Jurkat [5], 99.4% with SJSA-1, 94.7% in the assay with PC-3 and 100% with MDA-MB-231. The figures for the viability at 2 µM in the assay with Jurkat [2] and in the assay with JeKo-1 [3] were 91% and 100%, respectively.
As to `C=C1C(=O)O[C@@H]2[C@H]3O[C@]3(C)CC/C=C(/COCc3ccc(C(F)(F)F)cc3)CC[C@@H]12`, the viability at 10 µM in the assay on JeKo-1 [1] was found to be 18.2%; in the assay on SK-MEL-2 it was 79.6%; with SK-N-MC it was 93.6%; in the assay with A549 it was 87.7%; with HeLa, 72.5%; in the assay on HCT-116 [4], 82.9%. Further, the viability at 10 µM in the assay with Jurkat [5] was determined as 21.8%; in the assay on SJSA-1 it was 100%; with PC-3, 89.3%; in the assay on MDA-MB-231, 100%. Besides, the viability at 2 µM amounted to 100% in the assay on Jurkat [2] and 97.3% in the assay with JeKo-1 [3].
